The source made the active and inactive calls. The rule behind the calls is not given here.
How the values were obtained:
U-937 [1] = assay: Induction of cell cycle arrest in human U937 cells assessed as accumulation at subG1 phase at 10 uM after 12 hrs by propidium iodide staining based flow cytometry (reference value: 4.6 +/- 0.9%); type: functional
U-937 [2] = assay: Induction of cell cycle arrest in human U937 cells assessed as accumulation at G1 phase at 3 uM after 24 hrs by propidium iodide staining based flow cytometry (reference value: 49.8 +/- 1.5%); type: functional
HL-60 [3] = assay: Induction of apoptosis in human HL60 cells assessed as pro-caspase-9 processing at 3 and 10 uM after 6 to 24 hrs by immunoblotting method; type: functional, cell-based
Procedure, shortened: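 Kinetic and dose-response immunoblots. Cells were treated, harvested at the indicated times, and probed with antibodies that detect both procaspase-8/-9 and their cleaved fragments.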

HL-60 [4] = assay: Induction of apoptosis in human HL60 cells assessed as pro-caspase-3 cleavage by Western blotting method; type: functional, cell-based
Procedure, shortened: (§1)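 Cells were exposed to a range of compound concentrations and harvested at 24 h. Lysates were immunoblotted for caspase proforms and cleaved forms, and for Bcl-2 family proteins.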

U-937 [5] = assay: Induction of cell cycle arrest in human U937 cells assessed as accumulation at S phase at 10 uM after 24 hrs by propidium iodide staining based flow cytometry (reference value: 18.6 +/- 0.3%); type: functional
U-937 [6] = assay: Increase in DR5 expression in human U937 cells at 10 30 uM after 24 hrs by immunoblotting method; type: functional, cell-based
Procedure, shortened: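 HL-60 and U937 cells were treated with increasing concentrations for 24 h. Lysates were immunoblotted for TRAIL, DR4 and DR5.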

HL-60 [7] = assay: Induction of cell cycle arrest in human HL60 cells assessed as accumulation at G2/M phase at 3 uM after 12 hrs by propidium iodide staining based flow cytometry (reference value: 18.5 +/- 0.5%); type: functional
MOLT-3 [8] = assay: Induction of apoptosis in human MOLT3 cells assessed as increase in caspase 8 activity using IETD-pNA substrate at 10 uM after 24 hrs; type: functional, cell-based
Procedure, shortened: (§2)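 Cells were given 10 µM for 24 h. Lysates were assayed for cleavage of DEVD-pNA (caspase-3/7), IETD-pNA (caspase-8) and LEHD-pNA (caspase-9). Results are expressed as fold over control, from three independent experiments in triplicate.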

U-937 [9] = assay: Induction of apoptosis in human U937 cells assessed as pro-caspase-8 processing at 3 and 10 uM after 6 to 24 hrs by immunoblotting method; type: functional, cell-based
Procedure, shortened: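 Kinetic and dose-response experiment: cells were treated with the indicated concentrations and harvested at the indicated times. Pro-caspase-8 and -9 cleavage was detected by immunoblotting with antibodies that bind both the proenzyme and the cleaved fragments.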

HL-60 [10] = assay: Induction of cell cycle arrest in human HL60 cells assessed as accumulation at G2/M phase at 1 uM after 12 hrs by propidium iodide staining based flow cytometry (reference value: 18.5 +/- 0.5%); type: functional
U-937 [11] = assay: Cytotoxicity against human U937 cells at 30 uM in presence of 0.5 ug/mL TRAIL incubated simultaneously with drug for 48 hrs by MTT assay; type: functional, cell-based
Procedure, shortened: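 U937 cells, MTT viability read-out. One arm received TRAIL at 0.5 µg/mL together with compound at 30 µM for 48 h. The other arm had compound for 24 h, then TRAIL for 24 h. Three independent experiments, each in triplicate.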

HL-60 [12] = assay: Induction of cell cycle arrest in human HL60 cells assessed as accumulation at G2/M phase at 3 uM after 24 hrs by propidium iodide staining based flow cytometry (reference value: 22.5 +/- 0.9%); type: functional
MOLT-3 [13] = assay: Effect on Bax expression in human MOLT3 cells by Western blotting method; type: functional, cell-based; procedure, shortened: as §1
U-937 [14] = assay: Induction of apoptosis in human U937 cells assessed as pro-caspase-7 cleavage by Western blotting method; type: functional, cell-based
Procedure, shortened: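 U937 cells exposed to increasing concentrations of the flavonol and harvested at 24 h. Lysates were immunoblotted with antibodies that detect both the pro-caspases and their cleaved forms.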

HL-60 [15] = assay: Induction of apoptosis in human HL60 cells in presence of p38MAPK inhibitor SB203580 after 24 hrs by propidium iodide staining based flow cytometry; type: functional, cell-based
MOLT-3 [16] = assay: Induction of apoptosis in human MOLT3 cells assessed as pro-caspase-9 cleavage by Western blotting method; type: functional, cell-based; procedure, shortened: as §1
HL-60 [17] = assay: Induction of cell cycle arrest in human HL60 cells assessed as accumulation at S phase at 3 uM after 24 hrs by propidium iodide staining based flow cytometry (reference value: 17.9 +/- 0.6%); type: functional
U-937 [18] = assay: Induction of cell cycle arrest in human U937 cells assessed as accumulation at G2/M phase at 1 uM after 48 hrs by propidium iodide staining based flow cytometry (reference value: 19.1 +/- 1.1%); type: functional
Raji = assay: Cytotoxicity against human Raji cells after 72 hrs by MTT assay; type: functional, cell-based
Procedure, shortened: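 MTT colorimetric assay with 72 h continuous exposure. IC50 was fitted per experiment by non-linear regression. Values are means with SE from at least three independent experiments, each run in triplicate.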

HL-60 [19] = assay: Induction of apoptosis in human HL60 cells assessed as pro-caspase-8 cleavage by Western blotting method; type: functional, cell-based; procedure, shortened: as §1
U-937 [20] = assay: Induction of cell cycle arrest in human U937 cells assessed as accumulation at G2/M phase at 3 uM after 24 hrs by propidium iodide staining based flow cytometry (reference value: 22.8 +/- 1.6%); type: functional
U-937 [21] = assay: Induction of apoptosis in human U937 cells assessed as increase in caspase 9 activity using LEHD-pNA substrate at 10 uM after 24 hrs; type: functional, cell-based; procedure, shortened: as §2
HL-60 [22] = assay: Induction of cell cycle arrest in human HL60 cells assessed as accumulation at G1 phase at 10 uM after 24 hrs by propidium iodide staining based flow cytometry (reference value: 53 +/- 1.1%); type: functional
MOLT-3 [23] = assay: Induction of apoptosis in human MOLT3 cells assessed as increase in caspase 3/7 activity using DEVD-pNA substrate at 10 uM after 24 hrs; type: functional, cell-based; procedure, shortened: as §2
[24] = biological target: Mitogen-activated protein kinase; ERK1/ERK2 (Homo sapiens) (UniProt P27361+P28482); assay: Increase in ERK1/2 phosphorylation in human HL60 cells at 10 to 30 uM after 2 to 6 hrs by Western blotting method; type: cell-based; conditions: HL-60
Chain of Mitogen-activated protein kinase; ERK1/ERK2 (Homo sapiens) (P27361 whole entry, looked up): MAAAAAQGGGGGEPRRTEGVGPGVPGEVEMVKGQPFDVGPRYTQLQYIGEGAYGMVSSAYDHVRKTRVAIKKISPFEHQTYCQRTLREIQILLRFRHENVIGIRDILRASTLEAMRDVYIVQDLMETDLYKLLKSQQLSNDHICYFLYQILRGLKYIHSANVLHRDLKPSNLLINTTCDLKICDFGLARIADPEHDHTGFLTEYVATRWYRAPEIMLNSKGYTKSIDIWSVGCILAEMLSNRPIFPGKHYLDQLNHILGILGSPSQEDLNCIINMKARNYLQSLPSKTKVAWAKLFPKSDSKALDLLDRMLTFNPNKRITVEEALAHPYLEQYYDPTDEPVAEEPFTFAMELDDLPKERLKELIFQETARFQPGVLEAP
Chain of Mitogen-activated protein kinase; ERK1/ERK2 (Homo sapiens) (P28482 whole entry, looked up): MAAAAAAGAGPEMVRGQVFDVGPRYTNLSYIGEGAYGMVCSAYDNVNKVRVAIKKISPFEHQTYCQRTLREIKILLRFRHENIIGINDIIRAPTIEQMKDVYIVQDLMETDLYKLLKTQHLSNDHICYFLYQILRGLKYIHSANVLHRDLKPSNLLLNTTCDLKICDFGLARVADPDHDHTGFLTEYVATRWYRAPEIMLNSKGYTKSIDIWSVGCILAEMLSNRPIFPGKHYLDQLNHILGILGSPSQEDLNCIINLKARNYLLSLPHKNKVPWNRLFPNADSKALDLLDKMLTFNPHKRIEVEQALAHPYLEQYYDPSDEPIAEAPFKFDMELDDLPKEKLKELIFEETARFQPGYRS
Procedure, shortened: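 HL-60 cells were incubated for a time course. Extracts were immunoblotted with phospho-specific antibodies for ERK 1/2, JNK/SAPK and p38MAPK. Membranes were then stripped and reprobed for the total kinases as loading controls.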

MOLT-3 [25] = assay: Induction of apoptosis in human MOLT3 cells assessed as pro-caspase-3 cleavage by Western blotting method; type: functional, cell-based; procedure, shortened: as §1
MOLT-3 [26] = assay: Induction of apoptosis in human MOLT3 cells assessed as increase in caspase 9 activity using LEHD-pNA substrate at 10 uM after 24 hrs; type: functional, cell-based; procedure, shortened: as §2
HL-60 [27] = assay: Induction of cell cycle arrest in human HL60 cells assessed as accumulation at subG1 phase at 1 uM after 24 hrs by propidium iodide staining based flow cytometry (reference value: 3.4 +/- 0.3%); type: functional
U-937 [28] = assay: Induction of apoptosis in human U937 cells assessed as pro-caspase-4 processing by Western blotting method; type: functional, cell-based; procedure, shortened: as §1
U-937 [29] = assay: Induction of apoptosis in human U937 cells assessed as pro-caspase-6 cleavage by Western blotting method; type: functional, cell-based; procedure, shortened: as §1
HL-60 [30] = assay: Induction of cell cycle arrest in human HL60 cells assessed as accumulation at subG1 phase at 3 uM after 24 hrs by propidium iodide staining based flow cytometry (reference value: 3.4 +/- 0.3%); type: functional

With `O=c1c(O)c(-c2ccc(Br)cc2)oc2ccccc12` the Activity (U-937 [1]) was 4.3%, the Activity (U-937 [2]) was 42.3% and the Activity (HL-60 [3]) was “Active”. The Activity (HL-60 [4]) was “Active”, the Activity (U-937 [5]) was 23.7% and the Activity (U-937 [6]) was “Active”. The Activity (HL-60 [7]) was 18.2%, the Activity (MOLT-3 [8]) was “Active” and the Activity (U-937 [9]) was “Active”. For the same compound, the Activity (HL-60 [10]) was 19.4%, the Activity (U-937 [11]) was “Active” and the Activity (HL-60 [12]) was 21.8%. The Activity (MOLT-3 [13]) was “inactive”, the Activity (U-937 [14]) was “Active” and the Activity (HL-60 [15]) was “Active”. For the same compound, the Activity (MOLT-3 [16]) was “Active”, the Activity (HL-60 [17]) was 17.6% and the Activity (U-937 [18]) was 19.9%. The IC50 (Raji) was 5.8 µM, the Activity (HL-60 [19]) was “Active” and the Activity (U-937 [20]) was 21.7%. The Activity (U-937 [21]) was “Active”, the Activity (HL-60 [22]) was 37.3% and the Activity (MOLT-3 [23]) was “Active”. For the same compound, the Activity [24] was “Active”, the Activity (MOLT-3 [25]) was “Active” and the Activity (MOLT-3 [26]) was “Active”. For the same compound, the Activity (HL-60 [27]) was 4.1%, the Activity (U-937 [28]) was “Active” and the Activity (U-937 [29]) was “Active”. For the same compound, the Activity (HL-60 [30]) was 5.9%.

— ChEMBL document CHEMBL3352730, “Synthesis and effects on cell viability of flavonols and 3-methyl ether derivatives on human leukemia cells” (Eur J Med Chem, 2014)
